Calls of active or inactive are those of the source. The calls are words filed in the database; no cut-off is given here.
What was measured:
Orexin receptor type 2 = target: T1, Orexin receptor type 2 (Homo sapiens, UniProt O43614); experiment: Antagonist activity at human OX2R expressed in CHOK1 cells assessed as inhibition of orexin A-induced intracellular calcium level preincubated for 15 mins followed by orexin A addition by Fura-2-AM dye based fluorescence assay; type: cell-based; conditions: for inhibition (INH): human
T1 sequence (O43614 whole entry): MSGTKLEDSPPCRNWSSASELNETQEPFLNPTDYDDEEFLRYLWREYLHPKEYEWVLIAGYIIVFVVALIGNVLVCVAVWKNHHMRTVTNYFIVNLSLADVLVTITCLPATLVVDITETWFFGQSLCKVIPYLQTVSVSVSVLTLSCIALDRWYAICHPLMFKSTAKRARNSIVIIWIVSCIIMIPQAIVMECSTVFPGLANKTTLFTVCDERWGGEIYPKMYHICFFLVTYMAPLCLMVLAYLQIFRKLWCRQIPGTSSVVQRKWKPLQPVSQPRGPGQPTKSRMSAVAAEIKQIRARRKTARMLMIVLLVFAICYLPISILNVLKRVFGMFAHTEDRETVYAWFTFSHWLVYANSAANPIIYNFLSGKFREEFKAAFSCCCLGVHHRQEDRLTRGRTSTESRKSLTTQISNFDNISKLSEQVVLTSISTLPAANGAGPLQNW
Outline: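 CHO cells expressing human OX1R or OX2R; calcium transient assay. IC50 came from concentration-response curves in at least three independent assays, each run in triplicate. Ki was derived by the Cheng-Prusoff equation and reported as mean ± SEM. […] Some compounds were tested as HCl, MeSO3H or 2H2SO4 salts.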

[1] = target: Delta-type opioid receptor (Homo sapiens, UniProt P41143); experiment: Displacement of [3H]DPDPE from human delta opioid receptor expressed in CHO cell membranes by micro-beta scintillation counting method
[2] = Solubility of the compound in water; type: physicochemical; conditions: buffer
[3] = Solubility of the compound in saline; type: physicochemical; conditions: buffer
[4] = target: T2, Orexin/Hypocretin receptor type 1 (Homo sapiens, UniProt O43613); experiment: Antagonist activity at human OX1R expressed in CHOK1 cells assessed as inhibition of orexin A-induced intracellular calcium level preincubated for 15 mins followed by orexin A addition by Fura-2-AM dye based fluorescence assay
T2 sequence (O43613 whole entry): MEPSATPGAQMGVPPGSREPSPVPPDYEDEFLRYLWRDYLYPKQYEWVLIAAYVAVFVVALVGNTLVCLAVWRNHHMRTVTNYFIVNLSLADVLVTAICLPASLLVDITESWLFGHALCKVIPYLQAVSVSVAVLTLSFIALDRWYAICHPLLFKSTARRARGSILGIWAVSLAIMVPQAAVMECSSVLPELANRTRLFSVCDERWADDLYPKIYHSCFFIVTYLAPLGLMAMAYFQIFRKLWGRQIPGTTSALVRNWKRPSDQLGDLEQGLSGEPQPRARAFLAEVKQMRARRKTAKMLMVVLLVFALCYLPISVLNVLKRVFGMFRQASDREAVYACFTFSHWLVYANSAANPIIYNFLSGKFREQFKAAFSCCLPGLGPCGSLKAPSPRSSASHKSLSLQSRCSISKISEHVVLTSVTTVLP

Mu-type opioid receptor = Mu-type opioid receptor (Homo sapiens, UniProt P35372); experiment: Displacement of [3H]DAMGO from human mu opioid receptor expressed in CHO cell membranes by micro-beta scintillation counting method
[5] = Selectivity index, ratio of IC50 for human OX2R expressed in CHOK1 cells to IC50 for human OX1R expressed in CHOK1 cells
[6] = target: Kappa-type opioid receptor (Homo sapiens, UniProt P41145); experiment: Displacement of [3H]U69,593 from human kappa opioid receptor expressed in CHO cell membranes by micro-beta scintillation counting method
Mus musculus [7] = experiment: Reduction in morphine dependence expression in ICR mouse assessed as inhibition of naloxone-precipitated jumping behavior at 10 mg/kg, ip administered 30 mins prior to first morphine injection each day for 5 days followed by naloxone challenge 2 hrs post last morphine dose measured over 60 mins; type: functional, organism-based
Mus musculus [8] = experiment: Reduction in morphine dependence expression in ICR mouse assessed as inhibition of naloxone-precipitated diarrhea at 10 mg/kg, ip administered 30 mins prior to first morphine injection each day for 5 days followed by naloxone challenge 2 hrs post last morphine dose measured over 60 mins; type: functional, organism-based
Mus musculus [9] = experiment: Reduction in morphine dependence expression in ICR mouse assessed as inhibition of naloxone-precipitated body weight loss at 10 mg/kg, ip administered 30 mins prior to first morphine injection each day for 5 days followed by naloxone challenge 2 hrs post last morphine dose measured over 60 mins; type: functional, organism-based
[10] = target: T3, Orexin/Hypocretin receptor type 1 (Homo sapiens) (UniProt O43613)
T3 sequence (whole entry): T2 sequence (O43613 whole entry)

Kappa-type opioid receptor, sequence (P41145 whole entry): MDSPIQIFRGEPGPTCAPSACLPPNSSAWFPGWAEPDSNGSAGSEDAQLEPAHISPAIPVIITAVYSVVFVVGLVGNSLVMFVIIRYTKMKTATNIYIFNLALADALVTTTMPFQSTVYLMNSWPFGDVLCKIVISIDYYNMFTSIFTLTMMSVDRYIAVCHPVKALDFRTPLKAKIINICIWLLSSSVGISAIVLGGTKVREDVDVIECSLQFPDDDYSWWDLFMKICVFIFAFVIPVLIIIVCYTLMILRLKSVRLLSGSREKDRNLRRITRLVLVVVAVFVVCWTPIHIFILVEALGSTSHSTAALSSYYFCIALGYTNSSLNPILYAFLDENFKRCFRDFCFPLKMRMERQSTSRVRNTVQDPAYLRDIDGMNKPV
Delta-type opioid receptor, sequence (P41143 whole entry): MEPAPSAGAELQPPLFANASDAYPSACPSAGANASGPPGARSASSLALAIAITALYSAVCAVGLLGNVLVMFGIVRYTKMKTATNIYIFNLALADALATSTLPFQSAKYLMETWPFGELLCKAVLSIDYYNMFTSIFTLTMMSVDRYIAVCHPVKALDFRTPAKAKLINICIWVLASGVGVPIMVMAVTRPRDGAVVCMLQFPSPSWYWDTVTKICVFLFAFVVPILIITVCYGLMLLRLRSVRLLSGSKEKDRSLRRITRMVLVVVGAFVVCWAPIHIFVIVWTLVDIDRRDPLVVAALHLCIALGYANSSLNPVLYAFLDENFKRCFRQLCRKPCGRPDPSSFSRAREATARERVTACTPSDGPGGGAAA
Mu-type opioid receptor, sequence (P35372 whole entry): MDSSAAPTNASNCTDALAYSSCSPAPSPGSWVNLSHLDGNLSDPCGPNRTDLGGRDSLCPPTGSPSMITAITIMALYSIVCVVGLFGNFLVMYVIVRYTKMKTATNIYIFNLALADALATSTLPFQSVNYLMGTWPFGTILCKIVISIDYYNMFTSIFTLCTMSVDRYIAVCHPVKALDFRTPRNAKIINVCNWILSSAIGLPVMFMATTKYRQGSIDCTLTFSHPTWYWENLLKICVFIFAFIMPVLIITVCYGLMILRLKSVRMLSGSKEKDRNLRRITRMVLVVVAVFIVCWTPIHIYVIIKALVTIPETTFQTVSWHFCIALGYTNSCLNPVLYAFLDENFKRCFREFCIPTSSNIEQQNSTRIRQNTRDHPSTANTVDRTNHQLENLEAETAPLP

Structure (SMILES) | Ki [1] [nM] | solubility [2] | solubility [3] | Ki [4] [nM] | Ki (Mu-type opioid receptor) [nM] | Ratio IC50 [5] | Ki [6] [nM] | other results
CN(C(=O)/C=C/c1ccoc1)[C@@H]1CC[C@@]2(O)[C@H]3Cc4ccc(O)c5c4[C@@]2(CCN3CC2CC2)[C@H]1O5.Cl [NALFURAFINE HYDROCHLORIDE] | 693 | Insoluble | Insoluble | 250 | 5.99 | – | – | inhibition (INH) (Orexin receptor type 2): Not Active
Cc1cc(NC(=O)Nc2ccc(N(C)C)cc2)c2cc(F)cc(F)c2n1.Cl.Cl | > 1000 | Insoluble | Insoluble | 18.9 | > 1000 | <88.4 | > 1000 | Ki (Orexin receptor type 2; read-out: Ki): 2070 nM
COc1ccc2c3c1O[C@H]1[C@H](N(C)C(=O)/C=C/c4ccoc4)CC[C@@]4(O)[C@@H](C2)N(C(=O)C2CC2)CC[C@]314 | > 1000 | Insoluble | Insoluble | 12 | > 1000 | <88.4 | > 1000 | –
COc1ccc2c3c1O[C@H]1[C@H](N(C)C(=O)/C=C/c4ccoc4)CC[C@@]4(O)[C@@H](C2)N(CC2CC2)CC[C@]314 | – | – | – | 22.5 | – | – | – | inhibition (INH) (Orexin receptor type 2): Not Active
CN(C)c1ccc(S(=O)(=O)N2CC[C@]34c5c6ccc(O)c5O[C@H]3[C@H](N(C)C(=O)/C=C/c3ccoc3)CC[C@@]4(O)[C@H]2C6)cc1 | > 1000 | – | – | – | 971 | – | 200 | –
COc1ccc2c3c1O[C@H]1[C@H](N(C)C(=O)/C=C/c4ccoc4)CC[C@@]4(O)[C@@H](C2)N(C(=O)OC(C)(C)C)CC[C@]314 | > 1000 | Insoluble | Insoluble | 4.15 | > 1000 | <88.4 | 184 | –
CN(C(=O)/C=C/c1ccoc1)[C@@H]1CC[C@@]2(O)[C@H]3Cc4cccc5c4[C@@]2(CCN3CC2CC2)[C@H]1O5 | – | – | – | 1240 | – | – | – | inhibition (INH) (Orexin receptor type 2): Not Active
COc1ccc2c3c1O[C@H]1[C@H](N(C)C(=O)/C=C/c4ccoc4)CC[C@@]4(O)[C@@H](C2)N(S(=O)(=O)c2cccc(C)c2)CC[C@]314 | – | Insoluble | Insoluble | 2.98 | – | <88.4 | – | –
CN(C(=O)/C=C/c1ccco1)[C@@H]1CC[C@@]2(O)[C@H]3Cc4ccc(O)c5c4[C@@]2(CCN3CC2CC2)[C@H]1O5 | – | Insoluble | Insoluble | 751 | – | <88.4 | – | –
COc1ccc2c3c1O[C@H]1[C@H](N(C)C(=O)/C=C/c4ccccn4)CC[C@@]4(O)[C@@H](C2)N(S(=O)(=O)c2ccccc2N(C)C)CC[C@]314 | – | – | – | – | – | – | – | inhibition (Mus musculus [7]): Active; inhibition (Mus musculus [8]): Active; inhibition (Mus musculus [9]): Active
COc1ccc2c3c1O[C@H]1[C@H](N(C)C(=O)/C=C/c4ccoc4)CC[C@@]4(O)[C@@H](C2)N(S(=O)(=O)c2ccc([N+](=O)[O-])cc2)CC[C@]314 | – | Insoluble | Insoluble | 12.5 | – | <88.4 | – | –
COc1ccc2c3c1O[C@H]1[C@H](N(C)C(=O)/C=C/c4ccoc4)CC[C@@]4(O)[C@@H](C2)N(S(=O)(=O)C2CC2)CC[C@]314 | – | Insoluble | Insoluble | 12.1 | – | <88.4 | – | –
COc1ccc2c3c1O[C@H]1[C@H](N(C)C(=O)/C=C/c4ccoc4)CC[C@@]4(O)[C@@H](C2)N(S(=O)(=O)c2ccccc2Br)CC[C@]314 | – | Insoluble | Insoluble | 2.1 | – | <88.4 | – | –
COc1ccc2c3c1O[C@H]1[C@H](N(C)C(=O)/C=C/c4ccoc4)CC[C@@]4(O)[C@@H](C2)N(S(=O)(=O)c2ccc(N(C)C)cc2)CC[C@]314.Cl | > 1000 | Insoluble | Insoluble | 12.9 | > 1000 | <88.4 | > 1000 | –
COc1ccc2c3c1O[C@H]1[C@H](N(C)C(=O)/C=C/c4ccoc4)CC[C@@]4(O)[C@@H](C2)N(S(=O)(=O)c2ccccc2F)CC[C@]314 | – | Insoluble | Insoluble | 2.07 | – | <88.4 | – | –
COc1ccc2c3c1O[C@H]1[C@H](N(C)C(=O)/C=C/c4ccoc4)CC[C@@]4(O)[C@@H](C2)N(C(=O)/C=C/c2ccccc2)CC[C@]314 | > 1000 | Insoluble | Insoluble | 14 | > 1000 | <88.4 | > 1000 | –
COc1ccc2c3c1O[C@H]1[C@H](N(C)C(=O)/C=C/c4ccccn4)CC[C@@]4(O)[C@@H](C2)N(S(=O)(=O)c2ccccc2N(C)C)CC[C@]314.O=S(=O)(O)O.O=S(=O)(O)O | > 1000 | – | – | – | > 1000 | – | > 1000 | –
COc1ccc2c3c1O[C@H]1[C@H](N(C)C(=O)/C=C/c4ccoc4)CC[C@@]4(O)[C@@H](C2)N(S(=O)(=O)c2cccc(Cl)c2)CC[C@]314 | – | Insoluble | Insoluble | 3.47 | – | <88.4 | – | –
COc1ccc2c3c1O[C@H]1[C@H](N(C)C(=O)/C=C/c4ccoc4)CC[C@@]4(O)[C@@H](C2)N(S(=O)(=O)c2ccccc2)CC[C@]314 | > 1000 | Insoluble | Insoluble | 8.14 | > 1000 | <88.4 | > 1000 | –
COc1ccccc1S(=O)(=O)N1CC[C@]23c4c5ccc(OC)c4O[C@H]2[C@H](N(C)C(=O)/C=C/c2ccoc2)CC[C@@]3(O)[C@H]1C5 | – | Insoluble | Insoluble | 6.37 | – | <88.4 | – | –
COc1ccc2c3c1O[C@H]1[C@H](N(C)C(=O)/C=C/c4ccoc4)CC[C@@]4(O)[C@@H](C2)N(S(=O)(=O)c2ccccc2[N+](=O)[O-])CC[C@]314 | – | Insoluble | Insoluble | 1.81 | – | <88.4 | – | Ki (Orexin receptor type 2): Not Active; Ke [10]: 3.69 nM
COc1ccc2c3c1O[C@H]1[C@H](N(C)C(=O)/C=C/c4ccoc4)CC[C@@]4(O)[C@@H](C2)N(C(=O)c2ccc(C)cc2)CC[C@]314 | – | Insoluble | Insoluble | 14 | – | <88.4 | – | Ki (Orexin receptor type 2; read-out: Ki): 725 nM
